Assay results as given in ChEMBL document CHEMBL1157704, “Potent activity against K562 cells by polyamide-seco-CBI conjugates targeting histone H4 genes” (Bioorg Med Chem, 2010).
Calls of active or inactive are those of the source. The calls are words filed in the database; no cut-off is given here.

Tests used:
K562 [1] = assay: Cytotoxicity against human K562 cells by MTS assay; type: functional, cell-based
How it was run: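 Proliferation of K562 cells (ATCC, standard culture) was read as mitochondrial conversion of the MTS tetrazolium to formazan, using the CellTiter 96 Aqueous One reagent. EC50 was derived from these readings.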

K562 [2] = assay: Downregulation of histone H4C mRNA expression in human K562 cells at 250 nM after 48 hrs by real-time PCR analysis; type: functional
How it was run: (§1)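 Treated K562 cells were assayed by one-step real-time RT-PCR. Reverse transcription ran 50 °C for 10 min, then hot-start polymerase activation at 95 °C for 15 min. Cycling was 45 cycles of 95 °C 15 s, 55 °C 30 s and 72 °C 30 s. Levels were normalized to GAPDH mRNA; error shown as standard deviation.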

K562 [3] = assay: Downregulation of histone H4E mRNA expression in human K562 cells at 250 nM after 48 hrs by real-time PCR analysis; type: functional, cell-based; how it was run: as §1
K562 [4] = assay: Cell cycle arrest in human K562 cells assessed as increase in accumulation at G2/M phase at 250 nM after 48 hrs propidium iodide staining-based FACS analysis; type: functional
How it was run: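 K562 cells (ATCC, b3a2 Bcr-Abl) exposed to polyamide in culture medium and pelleted at 200g for 5 min. Pellets resuspended in PBS, fixed in prechilled 70% ethanol and stained with propidium iodide (50 µg/mL). DNA content read by flow cytometry as G0–G1, S and G2–M fractions; sub-2C DNA taken as fragmentation/apoptosis.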

K562 [5] = assay: Induction of apoptosis in human K562 cells assessed as viable cells at 250 nM after 48 hrs by annexin-V FITC and propidium iodide staining-based FACS analysis; type: functional; conditions: K562, 48 h, read-out: Activity
How it was run: (§2)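 Treated K562 cells […] stained with Annexin V-FITC/propidium iodide. Apoptosis was scored by two-dimensional flow cytometry at a core FACS facility.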

K562 [6] = assay: Induction of apoptosis in human K562 cells assessed as early apoptotic cells at 250 nM after 48 hrs by annexin-V FITC and propidium iodide staining-based FACS analysis; type: functional; how it was run: as §2
K562 [7] = assay: Induction of apoptosis in human K562 cells assessed as late apoptotic cells at 250 nM after 48 hrs by annexin-V FITC and propidium iodide staining-based FACS analysis; type: functional; how it was run: as §2
K562 [8] = assay: Induction of apoptosis in human K562 cells assessed as non-viable necrotic cells at 250 nM after 48 hrs by annexin-V FITC and propidium iodide staining-based FACS analysis; type: functional; how it was run: as §2
[9] = test system: histone H4c gene fragment DNA (human); assay: Binding affinity to 5'-AGAAAA-3' sequence of 223 bp human histone H4c gene fragment DNA assessed as DNA alkylating activity at 50 to 100 nM after 15 hrs by PAGE

Activity [9]	SMILES	EC50 (K562 [1])	Activity (K562 [2])	Activity (K562 [3])	Activity (K562 [4])	viability at 0.25 µM (K562 [5])	Activity (K562 [6])	Activity (K562 [7])	Activity (K562 [8])
	CN(C)CCCNC(=O)CCNC(=O)c1cc(NC(=O)c2cc(NC(=O)c3cc(NC(=O)c4nc(NC(=O)[C@@H](CCNC(=O)CCCc5ccc(N(CCCl)CCCl)cc5)NC(=O)c5cc(NC(=O)c6cc(NC(=O)CCNC(=O)c7nccn7C)cn6C)cn5C)cn4C)cn3C)cn2C)cn1C	81 nM	81%	Active	Active	76.8%	10.4%	9.12%	3.69%
	CN(C)CCCNC(=O)CCNC(=O)c1cc(NC(=O)c2cc(NC(=O)c3cc(NC(=O)c4cc(NC(=O)[C@@H](CCNC(=O)CCCc5ccc(N(CCCl)CCCl)cc5)NC(=O)c5nc(NC(=O)CCNC(=O)c6nc(NC(=O)c7nccn7C)cn6C)cn5C)cn4C)cn3C)cn2C)cn1C	300 nM	52%	Active	Active	78.1%	10.3%	10.6%	1.1%
Active	CC(=O)Nc1cc(C(=O)Nc2cc(C(=O)NCCC(=O)N[C@@H](CCNC(=O)c3cc(NC(=O)c4nc(NC(=O)c5cc(NC(=O)c6nc(NC(C)=O)cn6C)cn5C)cn4C)cn3C)C(=O)Nc3cn(C)c(C(=O)Nc4cc(C(=O)Nc5ccc6[nH]c(C(=O)N7CC(CCl)c8c7cc(O)c7ccccc87)cc6c5)n(C)c4)n3)n(C)c2)n(C)c1 (some centres undefined)	17 nM							
Active	CC(=O)Nc1cc(C(=O)Nc2cc(C(=O)NCCC(=O)N[C@@H](CCNC(=O)c3cc(NC(=O)c4nc(NC(=O)CCNC(=O)c5nc(NC(C)=O)cn5C)cn4C)cn3C)C(=O)Nc3cn(C)c(C(=O)Nc4cc(C(=O)Nc5ccc6[nH]c(C(=O)N7CC(CCl)c8c7cc(O)c7ccccc87)cc6c5)n(C)c4)n3)n(C)c2)n(C)c1 (some centres undefined)	38 nM							
Active	CC(=O)Nc1cn(C)c(C(=O)Nc2cc(C(=O)Nc3cn(C)c(C(=O)Nc4cc(C(=O)NCCCC(=O)Nc5cn(C)c(C(=O)Nc6cc(C(=O)Nc7ccc8[nH]c(C(=O)N9CC(CCl)c%10c9cc(O)c9ccccc%109)cc8c7)n(C)c6)n5)n(C)c4)n3)n(C)c2)n1 (centres undefined)	33 nM							
	CN(C)CCCNC(=O)CCNC(=O)c1cc(NC(=O)c2cc(NC(=O)c3cc(NC(=O)c4cc(NC(=O)[C@H](CCNC(=O)CCCc5ccc(N(CCCl)CCCl)cc5)NC(=O)c5nc(NC(=O)CCNC(=O)c6nc(NC(=O)c7nccn7C)cn6C)cn5C)cn4C)cn3C)cn2C)cn1C		inactive	inactive	Active	83.4%	6.37%	8.88%	1.39%
